Test results from ChEMBL document CHEMBL3425440, “ent-Kaurane Diterpenoids from Chinese Liverworts and Their Antitumor Activities through Michael Addition As Detected in Situ by a Fluorescence Probe” (J Med Chem, 2015).

What was measured:
[1] = Cytotoxicity against human PC3 cells assessed as cell viability after 24 hrs by MTT assay; assay type: functional, cell-based; conditions: PC-3, 24 h
Procedure, shortened: (§1)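 Cells grown to about 50−70% confluence at 37 °C, 5% CO2, then exposed to compounds 24 h (DMSO vehicle control, cisplatin positive control). MTT (5 mg/mL stock) added for 4 h, formazan dissolved in DMSO, absorbance read at 570 nm. IC50 derived from percent viability; at least three independent experiments, mean ± SD.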

DU-145 = assay: Cytotoxicity against human DU145 cells assessed as cell viability after 24 hrs by MTT assay; assay type: functional, cell-based; conditions: DU-145, 24 h; procedure, shortened: as §1
LNCaP = assay: Cytotoxicity against human LNCAP cells assessed as cell viability after 24 hrs by MTT assay; assay type: functional, cell-based; procedure, shortened: as §1
[2] = Cytotoxicity against human RWPE1 cells assessed as cell viability after 24 hrs by MTT assay; assay type: cell-based; conditions: RWPE-1, 24 h; procedure, shortened: as §1
MDA-MB-231 = assay: Cytotoxicity against human MDA-MB-231 cells assessed as cell viability after 24 hrs by MTT assay; assay type: functional, cell-based; conditions: MDA-MB-231, 24 h; procedure, shortened: as §1
NCI-H1299 = assay: Cytotoxicity against human NCI-H1299 cells assessed as cell viability after 24 hrs by MTT assay; assay type: functional, cell-based; conditions: NCI-H1299, 24 h; procedure, shortened: as §1
[3] = Cytotoxicity against human SKOV3 cells assessed as cell viability after 24 hrs by MTT assay; assay type: functional, cell-based; conditions: SK-OV-3, 24 h; procedure, shortened: as §1
LoVo = assay: Cytotoxicity against human LoVo cells assessed as cell viability after 24 hrs by MTT assay; assay type: functional, cell-based; procedure, shortened: as §1
[4] = Cytotoxicity against human T24 cells assessed as cell viability after 24 hrs by MTT assay; assay type: functional, cell-based; conditions: T-24, 24 h; procedure, shortened: as §1
K562 = assay: Cytotoxicity against human K562 cells assessed as cell viability after 24 hrs by MTT assay; assay type: functional, cell-based; conditions: K562, 24 h; procedure, shortened: as §1
[5] = Cytotoxicity against human HL60 cells assessed as cell viability after 24 hrs by MTT assay; assay type: functional, cell-based; conditions: HL-60, 24 h; procedure, shortened: as §1
[6] = Cytotoxicity against human SH-SY5Y cells assessed as cell viability after 24 hrs by MTT assay; assay type: functional, cell-based; procedure, shortened: as §1
[7] = Cytotoxicity against human A172 cells assessed as cell viability after 24 hrs by MTT assay; assay type: functional, cell-based; conditions: A 172, 24 h; procedure, shortened: as §1
[8] = Cytotoxicity against human Saos2 cells assessed as cell viability after 24 hrs by MTT assay; assay type: functional, cell-based; conditions: SAOS-2, 24 h; procedure, shortened: as §1

| SMILES | IC50 [1] [µM] | IC50 (DU-145) [µM] | IC50 (LNCaP) [µM] | IC50 [2] [µM] | IC50 (MDA-MB-231) [µM] | IC50 (NCI-H1299) [µM] | IC50 [3] [µM] | IC50 (LoVo) [µM] | IC50 [4] [µM] | IC50 (K562) [µM] | IC50 [5] [µM] | IC50 [6] [µM] | IC50 [7] [µM] | IC50 [8] [µM] |
| --- | --- | --- | --- | --- | --- | --- | --- | --- | --- | --- | --- | --- | --- | --- |
| C[C@@H]1C(=O)[C@@]23CC[C@@H]4C(C)(C)[C@H](O)CC[C@@]4(C)[C@@H]2[C@@H](O)C[C@@H]1C3 | > 50 | > 50 | > 50 | > 50 | > 50 | > 50 | > 50 | > 50 | > 50 | > 50 | > 50 | > 50 | > 50 | > 50 |
| C=C1C[C@]23C[C@H]1CC[C@H]2[C@@]1(C)[C@H](C[C@H]3OC(C)=O)C(C)(C)CC[C@@H]1O | > 50 | > 50 | > 50 | > 50 | > 50 | > 50 | > 50 | > 50 | > 50 | > 50 | > 50 | > 50 | > 50 | > 50 |
| C=C1C[C@@]23CC[C@H]4[C@@](C)(CCC[C@]4(C)C(=O)O)[C@@H]2CC[C@@H]1C3 | > 50 | > 50 | > 50 | > 50 | > 50 | > 50 | > 50 | > 50 | > 50 | > 50 | > 50 | > 50 | > 50 | > 50 |
| C[C@H]1C(=O)[C@@]23CC[C@@H]4[C@@](C)(CO)CCC[C@@]4(C)C2=CC[C@]1(O)C3 | > 50 | > 50 | > 50 | > 50 | > 50 | > 50 | > 50 | > 50 | > 50 | > 50 | > 50 | > 50 | > 50 | > 50 |
| C=C1C(O)[C@@]23CC[C@H]4[C@@](C)(CCC[C@@]4(C)C(=O)OCCN4CCN(C)CC4)[C@@H]2CC[C@]1(O)C3 (stereo partly specified) | > 50 | > 50 | > 50 | > 50 | > 50 | > 50 | > 50 | > 50 | > 50 | > 50 | > 50 | > 50 | > 50 | > 50 |
| C=C1[C@@H]2CC[C@H]3[C@]4(C)CCCC(C)(C)[C@H]4C[C@@H](O)[C@]3(C2)[C@@H]1O | > 50 | > 50 | > 50 | > 50 | > 50 | > 50 | > 50 | > 50 | > 50 | > 50 | > 50 | > 50 | > 50 | > 50 |
| C=C1[C@@H]2CC(=O)[C@H]3[C@]4(C)CCCC(C)(C)[C@H]4CC[C@]3(C2)[C@@H]1O | > 50 | > 50 | > 50 | > 50 | > 50 | > 50 | > 50 | > 50 | > 50 | > 50 | > 50 | > 50 | > 50 | > 50 |
| C=C1[C@@H]2C[C@H](O)[C@H]3[C@]4(C)CCCC(C)(C)[C@H]4CC[C@]3(C2)[C@@H]1O | > 50 | > 50 | > 50 | > 50 | > 50 | > 50 | > 50 | > 50 | > 50 | > 50 | > 50 | > 50 | > 50 | > 50 |
| C=C1C(=O)[C@@]23CC[C@@H]4[C@](C)(CO)CCC[C@@]4(C)C2=CC[C@]1(O)C3 | 6.6 | 8.3 | 12.8 | 13.2 | 15.5 | 19 | 11.3 | 18.4 | 13.2 | 10.4 | 6.7 | 4.9 | 13 | 15.8 |
| C=C1[C@@H]2CC[C@@H]3[C@@](CC[C@@H]4C(C)(C)CC[C@H](O)[C@]43C)(C2)[C@H]1O | > 50 | > 50 | > 50 | > 50 | > 50 | > 50 | > 50 | > 50 | > 50 | > 50 | > 50 | > 50 | > 50 | > 50 |
| C=C1C(=O)[C@@]23CC[C@@H]4C(C)(C)CCC[C@@]4(C)C2=CC[C@]1(O)C3 | 3.2 | 5.5 | 3.2 | 6.2 | 4.2 | 2.4 | 1.8 | 1.8 | 1.7 | 1.9 | 1 | 1.2 | 3.8 | 1.3 |
| C=C1[C@@H]2CC[C@H]3[C@]4(C)CCCC(C)(C)[C@H]4[C@@H](O)C[C@]3(C2)[C@@H]1O | > 50 | > 50 | > 50 | > 50 | > 50 | > 50 | > 50 | > 50 | > 50 | > 50 | > 50 | > 50 | > 50 | > 50 |
| C=C1C[C@]23C[C@H]1CC[C@H]2[C@@]1(C)[C@H](C[C@H]3O)C(C)(C)CC[C@@H]1O | > 50 | > 50 | > 50 | > 50 | > 50 | > 50 | > 50 | > 50 | > 50 | > 50 | > 50 | > 50 | > 50 | > 50 |
| C=C1C(=O)[C@@]23CC[C@@H]4[C@@](C)(C=O)CCC[C@@]4(C)C2=CC[C@]1(O)C3 | 11.4 | 11.6 | 9.5 | 12.7 | 21.6 | 12.2 | 7.4 | 9.3 | 5.9 | 6.3 | 4.4 | 4.2 | 4.4 | 7.3 |
| C=C1C(O)[C@@]23CC[C@H]4[C@@](C)(CCC[C@@]4(C)C(=O)OCCBr)[C@@H]2CC[C@]1(O)C3 (stereo partly specified) | > 50 | > 50 | > 50 | > 50 | > 50 | > 50 | > 50 | > 50 | > 50 | > 50 | > 50 | > 50 | > 50 | > 50 |
| C[C@@H]1C(=O)[C@H]2C[C@]1(O)CC1=C2[C@]2(C)CCC[C@](C)(C=O)[C@H]2CC1 | > 50 | > 50 | > 50 | > 50 | > 50 | > 50 | > 50 | > 50 | > 50 | > 50 | > 50 | > 50 | > 50 | > 50 |
| C=C1[C@@H]2CC[C@]3(O)[C@@](CC[C@@H]4C(C)(C)CCC[C@]43C)(C2)[C@@H]1O | > 50 | > 50 | > 50 | > 50 | > 50 | > 50 | > 50 | > 50 | > 50 | > 50 | > 50 | > 50 | > 50 | > 50 |
| C[C@H]1C(=O)[C@@]23CC[C@@H]4C(C)(C)[C@H](O)CC[C@@]4(C)[C@@H]2[C@@H](O)C[C@@H]1C3 | > 50 | > 50 | > 50 | > 50 | > 50 | > 50 | > 50 | > 50 | > 50 | > 50 | > 50 | > 50 | > 50 | > 50 |
| C[C@H]1C(=O)[C@@]23CC[C@@H]4C(C)(C)CCC[C@@]4(C)C2=CC[C@]1(O)C3 | > 50 | > 50 | > 50 | > 50 | > 50 | > 50 | > 50 | > 50 | > 50 | > 50 | > 50 | > 50 | > 50 | > 50 |
